Measurements published in ChEMBL document CHEMBL4251754, “Identification of a Potent Tryptophan-Based TRPM8 Antagonist With in Vivo Analgesic Activity” (J Med Chem, 2018).
Activity calls are given as the source filed them. No cut-off for these calls is given here.

Assays:
[1] = biological target: T1, Transient receptor potential cation channel subfamily M member 8 (Rattus norvegicus, UniProt Q8R455); assay: Antagonist activity at rat TRPM8 expressed in HEK293 cells assessed as reduction in menthol-induced calcium flux incubated for 60 mins by Fluo-4 NW-dye based fluorimetric assay; format: cell-based
T1 sequence (Q8R455 whole entry): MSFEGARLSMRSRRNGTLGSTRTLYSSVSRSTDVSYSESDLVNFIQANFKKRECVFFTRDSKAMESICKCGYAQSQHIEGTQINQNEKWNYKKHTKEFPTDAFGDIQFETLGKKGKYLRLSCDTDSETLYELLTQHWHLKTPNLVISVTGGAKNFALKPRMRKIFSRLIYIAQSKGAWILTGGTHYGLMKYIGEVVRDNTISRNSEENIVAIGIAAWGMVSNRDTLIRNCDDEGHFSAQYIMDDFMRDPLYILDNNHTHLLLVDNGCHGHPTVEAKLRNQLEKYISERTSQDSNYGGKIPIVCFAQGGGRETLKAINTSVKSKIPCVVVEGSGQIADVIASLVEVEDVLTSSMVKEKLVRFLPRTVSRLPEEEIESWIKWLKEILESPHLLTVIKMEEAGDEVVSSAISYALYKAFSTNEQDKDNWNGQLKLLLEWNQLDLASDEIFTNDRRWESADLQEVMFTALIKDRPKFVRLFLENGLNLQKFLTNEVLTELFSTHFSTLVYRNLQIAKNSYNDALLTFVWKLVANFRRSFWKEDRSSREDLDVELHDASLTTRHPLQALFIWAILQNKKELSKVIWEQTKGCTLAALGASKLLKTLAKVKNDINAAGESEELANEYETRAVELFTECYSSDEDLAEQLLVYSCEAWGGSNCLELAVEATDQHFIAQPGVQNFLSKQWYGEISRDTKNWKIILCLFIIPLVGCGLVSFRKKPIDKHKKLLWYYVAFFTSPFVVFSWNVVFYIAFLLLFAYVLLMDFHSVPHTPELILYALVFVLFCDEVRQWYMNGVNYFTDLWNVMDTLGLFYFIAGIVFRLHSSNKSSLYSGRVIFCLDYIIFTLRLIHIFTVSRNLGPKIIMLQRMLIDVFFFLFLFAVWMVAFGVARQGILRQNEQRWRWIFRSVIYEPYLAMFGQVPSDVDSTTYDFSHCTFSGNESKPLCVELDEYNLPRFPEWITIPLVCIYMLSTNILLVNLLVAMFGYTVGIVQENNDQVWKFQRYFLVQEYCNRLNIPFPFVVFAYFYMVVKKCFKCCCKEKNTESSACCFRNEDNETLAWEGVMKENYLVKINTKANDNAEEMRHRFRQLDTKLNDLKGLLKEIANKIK
Summary of the method: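 HEK293 cells stably expressing rat TRPM8, seeded 2 days ahead, loaded with Fluo-4 NW containing 2.5 mM probenecid; compounds in DMSO, 60 min at 37 °C in darkness. Four baseline cycles, 100 μM menthol stimulation, 15 further cycles read (ex 485/em 535 nm). Normalized to menthol + 10 μM AMTB coexposure; DMSO controls.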

[2] = Apparent permeability of the compound in 0.01 M phosphate buffer at pH 7.4 at 0.5 mM after 24 hrs by PAMPA; format: ADME
Summary of the method: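 Donor at 0.5 mM, diluted from 10 mM DMSO stock into 0.01 M phosphate buffer pH 7.4. Filter coated with 1% phosphatidylcholine in dodecane; acceptor is 5% DMSO in phosphate buffer. Incubated 24 h at room temperature with gentle shaking. Acceptor analysed by HPLC-UV at 220 nm against no-membrane references. Papp from Faller-modified Sugano equation; triplicate, with propranolol and furosemide as references.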

[3] = biological target: Transient receptor potential cation channel subfamily M member 8 (Homo sapiens, UniProt Q7Z2W7); assay: Antagonist activity at TRPM8 (unknown origin) assessed as reduction in menthol-induced calcium influx
Chain of Transient receptor potential cation channel subfamily M member 8 (Homo sapiens, UniProt Q7Z2W7) (Q7Z2W7 whole entry): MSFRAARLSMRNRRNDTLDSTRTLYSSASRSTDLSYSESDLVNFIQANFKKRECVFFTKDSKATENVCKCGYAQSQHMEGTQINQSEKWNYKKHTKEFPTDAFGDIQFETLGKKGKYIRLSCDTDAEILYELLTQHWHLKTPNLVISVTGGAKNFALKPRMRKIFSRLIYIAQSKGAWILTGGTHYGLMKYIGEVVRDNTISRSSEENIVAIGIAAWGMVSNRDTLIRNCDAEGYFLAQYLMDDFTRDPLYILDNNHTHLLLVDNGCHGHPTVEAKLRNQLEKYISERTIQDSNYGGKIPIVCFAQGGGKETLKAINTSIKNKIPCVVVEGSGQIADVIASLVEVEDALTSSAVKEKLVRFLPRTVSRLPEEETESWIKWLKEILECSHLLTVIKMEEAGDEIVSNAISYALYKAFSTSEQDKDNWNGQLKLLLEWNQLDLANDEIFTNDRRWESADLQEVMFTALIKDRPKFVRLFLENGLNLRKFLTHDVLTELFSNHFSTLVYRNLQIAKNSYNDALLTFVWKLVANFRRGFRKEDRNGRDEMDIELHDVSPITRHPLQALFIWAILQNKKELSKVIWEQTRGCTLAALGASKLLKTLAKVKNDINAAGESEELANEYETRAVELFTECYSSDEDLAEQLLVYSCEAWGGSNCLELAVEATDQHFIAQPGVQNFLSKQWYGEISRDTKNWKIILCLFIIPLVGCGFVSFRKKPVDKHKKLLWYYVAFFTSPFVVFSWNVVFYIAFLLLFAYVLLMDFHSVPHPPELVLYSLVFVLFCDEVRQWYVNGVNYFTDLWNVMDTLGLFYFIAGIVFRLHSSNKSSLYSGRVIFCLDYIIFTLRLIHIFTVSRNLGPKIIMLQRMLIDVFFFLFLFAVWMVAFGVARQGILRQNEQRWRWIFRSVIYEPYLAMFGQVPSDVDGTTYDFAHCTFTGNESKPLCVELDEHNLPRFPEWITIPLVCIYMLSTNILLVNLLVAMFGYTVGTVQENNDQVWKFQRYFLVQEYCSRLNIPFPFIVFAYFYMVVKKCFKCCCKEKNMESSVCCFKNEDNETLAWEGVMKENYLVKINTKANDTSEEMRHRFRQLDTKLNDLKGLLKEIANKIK
Summary of the method: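 HEK293 cells stably expressing rat TRPM8, seeded 2 days ahead, loaded with Fluo-4 NW plus 2.5 mM probenecid. Compounds in DMSO preincubated 60 min at 37 °C in the dark. Four baseline cycles, then stimulation with 100 μM menthol and 15 further read cycles (ex 485, em 535 nm). Signal normalized to menthol + 10 μM AMTB coexposure. DMSO vehicle controls.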

Mus musculus [4] = assay: Antinociceptive activity in C57Bl/6J mouse assessed as inhibition of icilin induced wet-dog shakes at 25 mg/kg, sc pretreated 1 hr before icillin addition and measured after 30 mins by wet-dog shakes assay; format: functional, organism-based
Summary of the method: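 Male C57 mice, 5 weeks, ~30 g, acclimatized 30 min on two consecutive days. Gabapentin in saline, 25 mg/kg s.c. 60 min before icilin (10 mg/kg i.p. in 20% DMSO/1% Tween 80). Wet-dog shakes counted over 30 min; mean ± SEM, n = 6; two-way ANOVA with Bonferroni.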

[5] = biological target: Transient receptor potential cation channel subfamily M member 8 (Rattus norvegicus) (UniProt Q8R455); assay: Reversible antagonist activity at rat TRPM8 expressed in HEK293 cells at 100 nM assessed as reduction in menthol-induced channel currents measured after drug wash out by whole cell patch clamp method; format: cell-based
Chain of Transient receptor potential cation channel subfamily M member 8 (Rattus norvegicus) (Q8R455 whole entry, looked up): as the sequence (Q8R455 whole entry) above

[6] = biological target: Transient receptor potential cation channel subfamily V member 1 (Mus musculus) (UniProt Q704Y3); assay: Antagonist activity at mouse TRPV1 expressed in human SH-SY5Y cells assessed as inhibition of capsaicin induced calcium influx at 0.001 to 100 uM incubated for 60 mins by Fluo-4 NW-dye based fluorimetric assay; format: cell-based
Chain of Transient receptor potential cation channel subfamily V member 1 (Mus musculus) (Q704Y3 whole entry): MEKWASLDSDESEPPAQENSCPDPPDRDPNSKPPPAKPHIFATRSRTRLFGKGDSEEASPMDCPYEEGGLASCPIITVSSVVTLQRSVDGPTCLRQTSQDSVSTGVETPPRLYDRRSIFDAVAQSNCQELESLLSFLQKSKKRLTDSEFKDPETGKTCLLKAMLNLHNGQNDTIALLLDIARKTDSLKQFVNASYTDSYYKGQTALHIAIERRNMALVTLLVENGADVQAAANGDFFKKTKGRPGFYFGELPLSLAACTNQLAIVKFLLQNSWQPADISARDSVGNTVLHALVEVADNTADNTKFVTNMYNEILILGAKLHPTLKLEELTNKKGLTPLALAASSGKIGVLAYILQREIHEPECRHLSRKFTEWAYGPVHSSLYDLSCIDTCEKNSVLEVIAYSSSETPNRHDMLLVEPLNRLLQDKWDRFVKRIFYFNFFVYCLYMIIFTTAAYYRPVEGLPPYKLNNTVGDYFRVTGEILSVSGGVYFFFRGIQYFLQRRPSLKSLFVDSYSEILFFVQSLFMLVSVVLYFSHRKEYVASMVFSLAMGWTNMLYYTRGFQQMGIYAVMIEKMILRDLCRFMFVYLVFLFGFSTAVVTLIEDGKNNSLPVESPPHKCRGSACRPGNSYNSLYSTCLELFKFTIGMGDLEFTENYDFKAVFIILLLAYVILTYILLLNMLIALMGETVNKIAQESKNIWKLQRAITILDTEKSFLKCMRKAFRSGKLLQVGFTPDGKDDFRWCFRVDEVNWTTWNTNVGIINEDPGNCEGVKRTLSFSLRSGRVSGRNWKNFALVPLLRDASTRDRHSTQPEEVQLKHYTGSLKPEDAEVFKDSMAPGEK
Summary of the method: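 SH-SY5Y cells stably expressing mouse TRPV1, seeded 2 days before, loaded with Fluo-4 NW plus 2.5 mM probenecid; compounds in DMSO added, 60 min at 37 °C in darkness. Four baseline cycles, then 10 μM capsaicin, recorded 15 more cycles (ex 485/em 535 nm). Signal normalized to capsaicin + 10 μM ruthenium red coexposure.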

Mus musculus [7] = assay: Antinociceptive activity in sc dosed C57/BL6 mouse assessed as inhibition of oxaliplatin induced cold allodynia administered as single dose injected into plantar surface of right hind paw on day 7 post oxaliplatin treatment and measured after 15 to 30 mins by acetone drop method; format: functional, organism-based
Summary of the method: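 Male C57 mice, 5 weeks, ~30 g. Oxaliplatin 6 mg/kg given on days 1, 3 and 5, with saline and 5% mannitol i.p.; tested on day 7. Antagonist stock in DMSO, diluted in saline, 0.1–1 μg injected in 25 μL into the plantar surface of the right hind paw. Acetone drop test after ~30 min habituation; paw sampled twice (~5 min apart) and averaged.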

[8] = Chemical stability of compound in phosphate buffer at pH 7.4 after 15 to 60 mins by HPLC analysis; format: physicochemical
Summary of the method: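 DMSO stock (10 mg/mL) diluted 1:100 in phosphate buffer and stirred at 37 °C. At 15, 30 and 60 min, extracted with dichloromethane (1:1), dried under nitrogen, reconstituted in methanol and filtered. Analysed by C18 HPLC with a 0.1% TFA water/acetonitrile gradient (5–90% B over 7 min), 0.5 mL/min, 220 nm detection. Triplicate.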

Mus musculus [9] = assay: Antinociceptive activity in C57Bl/6J mouse assessed as inhibition of icilin induced wet-dog shakes at 30 mg/kg, sc pretreated 30 mins before icillin addition and measured after 30 mins by wet-dog shakes assay; format: functional
Summary of the method: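 Male C57 mice, 5 weeks, ~30 g, acclimatized 30 min on two consecutive days. Compound (DMSO stock diluted in saline) given s.c. at 1, 10 or 30 mg/kg 30 min before icilin 10 mg/kg i.p. (20% DMSO/1% Tween 80). Wet-dog shakes counted over 30 min; mean ± SEM, n = 6; two-way ANOVA, Bonferroni.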

[10] = Drug metabolism in mouse serum assessed as (S)-2-(Dibenzylamino)-3-(1H-indol-3-yl)propanoic Acid formation after 15 to 60 mins by HPLC analysis; format: ADME, cell-free
Summary of the method: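 DMSO stock diluted 1:1000 in mouse serum (from retro-orbital blood) and stirred at 37 °C. Samples taken at 15, 30 and 60 min, extracted with dichloromethane, then analysed by C18 HPLC (0.1% TFA water/acetonitrile gradient, 220 nm) for parent and acid metabolite. Blank serum checked for interfering peaks; acetylsalicylic acid used to verify hydrolytic activity. Triplicate.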

[11] = biological target: Transient receptor potential cation channel subfamily M member 8 (Rattus norvegicus) (UniProt Q8R455); assay: (§1) Antagonist activity at rat TRPM8 expressed in HEK293 cells assessed as reduction in menthol-induced channel currents by whole cell patch clamp method; format: cell-based
Summary of the method: (§2)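 HEK293 cells grown in DMEM/10% FBS, plated on poly-L-lysine coverslips, transiently transfected 24 h later with rat TRPM8 cDNA (3.6 μg) plus EGFP marker (total cDNA 4 μg). Whole-cell recordings 24 h post-transfection on EGFP-positive cells, 3–5 MΩ pipettes. Extracellular solution (mM): 138 NaCl, 5.4 KCl, 2 CaCl2, 1 MgCl2, 10 glucose, 10 HEPES, pH 7.4. Currents evoked by 500 μM menthol, monitored at +80 and −80 mV.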

[12] = biological target: T1, Transient receptor potential cation channel subfamily M member 8; assay: as §1; format: cell-based; summary of the method: as §2
[13] = biological target: Transient receptor potential cation channel subfamily M member 8 (Rattus norvegicus) (UniProt Q8R455); assay: Antagonist activity at rat TRPM8 expressed in HEK293 cells at 100 nM assessed as reduction in menthol-induced channel currents by whole cell patch clamp method; format: cell-based
Mus musculus [14] = assay: Antinociceptive activity in sc dosed C57Bl/6J mouse assessed as inhibition of icilin induced wet-dog shakes pretreated 30 mins before icillin addition and measured after 30 mins by wet-dog shakes assay; format: functional, organism-based
Summary of the method: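 Male C57 mice, 5 weeks, ~30 g, acclimatized 30 min on two consecutive days. Compound (1, 10, 30 mg/kg; DMSO stock diluted in saline) or vehicle given s.c. 30 min before icilin 10 mg/kg i.p. (in 20% DMSO/1% Tween 80 in water). Gabapentin 25 mg/kg s.c. given 60 min before icilin. Wet-dog shakes counted over 30 min. Mean ± SEM, n = 6; two-way ANOVA with Bonferroni test.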

[15] = biological target: Transient receptor potential cation channel subfamily M member 8 (Rattus norvegicus) (UniProt Q8R455); assay: Reversible antagonist activity at rat TRPM8 expressed in HEK293 cells at 500 nM assessed as reduction in menthol-induced channel currents measured after drug wash out by whole cell patch clamp method; format: cell-based
Summary of the method: (§3)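 HEK293 cells transiently transfected with rat TRPM8 cDNA plus EGFP marker, recorded 24 h later by whole-cell patch clamp on EGFP-positive cells (3–5 MΩ pipettes). Extracellular (mM): 138 NaCl, 5.4 KCl, 2 CaCl2, 1 MgCl2, 10 glucose, 10 HEPES, pH 7.4. Currents evoked by 500 μM menthol, read at +80 and −80 mV; compound added during menthol exposure.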

[16] = biological target: Transient receptor potential cation channel subfamily M member 8 (Rattus norvegicus) (UniProt Q8R455); assay: Antagonist activity at rat TRPM8 expressed in HEK293 cells at 500 nM assessed as reduction in menthol-induced channel currents by whole cell patch clamp method; format: cell-based; summary of the method: as §3

For `O=C(O)[C@H](Cc1c[nH]c2ccccc12)N(Cc1ccccc1)Cc1ccccc1`, which IC50 [1] is on record?
The IC50 was 8.2 µM.

What about the Papp at 24 h, 500 µM [2] of the same compound?
The Papp at 24 h, 500 µM was 3.17 ×10⁻⁶ cm/s.

For `O=C(CN1CCc2c([nH]c3ccccc23)C1c1ccccc1)c1ccccc1` (racemic), which IC50 [1] is on record?
The IC50 was 1.6 µM.

With `CC(C)(C)c1ccc(NC(=O)N2CCN(c3ncccc3Cl)CC2)cc1` as the compound, how does the IC50 [3] read?
Its IC50 is 0.475 µM.

For `O=[N+]([O-])c1ccc(CN(CCc2c[nH]c3ccccc23)Cc2ccccc2)cc1`, which IC50 [1] is on record?
Its IC50 is 3 µM.

With `NCC1(CC(=O)O)CCCCC1` as the compound, how does the inhibition (Mus musculus [4]) read?
Its inhibition is “Active”.

With `c1cc2c3c(cccc3c1)CN(CCc1c[nH]c3ccccc13)C2` as the compound, how does the IC50 [1] read?
The IC50 was 11.8 µM.

With `COC(=O)[C@H](Cc1c[nH]c2ccccc12)N(Cc1ccccc1)Cc1ccccc1` as the compound, how does the inhibition [5] read?
Its inhibition is “Active”.

And the inhibition [6]?
The inhibition was “inactive”.

And the inhibition (Mus musculus [7])?
The inhibition was “Dose-dependent effect”.

What about the Stability [8] of the same compound?
The Stability was “Stable”.

And the inhibition in vivo at 30 mg/kg (Mus musculus [9])?
The inhibition in vivo at 30 mg/kg was 63%.

What about the Drug metabolism [10] of the same compound?
Its Drug metabolism is “Metabolite_Detected”.

And the inhibition [11]?
Its inhibition is “Dose-dependent effect”.

And the IC50 [12]?
Its IC50 is 0.0002 µM.

And the IC50 [1]?
Its IC50 is 0.04 µM.

What about the Papp at 24 h, 500 µM [2] of the same compound?
Its Papp at 24 h, 500 µM is 0.97 ×10⁻⁶ cm/s.

And the inhibition [13]?
Its inhibition is “Active”.

And the inhibition (Mus musculus [14])?
Its inhibition is “Dose-dependent effect”.

For `c1ccc(COc2ccc3[nH]cc(CCN(Cc4ccccc4)Cc4ccccc4)c3c2)cc1`, which IC50 [1] is on record?
The IC50 was 1.9 µM.

For `O=C(O)c1ccc(CN2CCc3c([nH]c4ccccc34)C2c2ccccc2)cc1` (racemic), which IC50 [1] is on record?
Its IC50 is over 100 µM.

For `c1ccc(CN(CCc2c[nH]c3ccccc23)Cc2ccccc2)cc1`, which IC50 [1] is on record?
The IC50 was 3.2 µM.

Which IC50 [1] does the source give for `O=[N+]([O-])c1ccc(Sc2[nH]c3ccccc3c2CCN(Cc2ccccc2)Cc2ccccc2)c([N+](=O)[O-])c1` here?
The IC50 was 2.2 µM.

Which IC50 [12] does the source give for `COC(=O)[C@@H](Cc1c[nH]c2ccccc12)N(Cc1ccccc1)Cc1ccccc1` here?
Its IC50 is 0.865 µM.

Which IC50 [1] does the source give for `Cc1cccc(COc2ccccc2C(=O)N(CCCN)Cc2cccs2)c1` here?
The IC50 was 6.5 µM.

Which IC50 [1] does the source give for `O=[N+]([O-])c1ccc(CN2CCc3c([nH]c4ccccc34)C2c2ccccc2)cc1` (racemic) here?
Its IC50 is 3.3 µM.

For `Cn1cc(CCN(Cc2ccccc2)Cc2ccccc2)c2ccccc21`, which IC50 [1] is on record?
Its IC50 is 3.3 µM.

With `c1ccc(CN(CCc2c[nH]c3ccccc23)CC2CCCCC2)cc1` as the compound, how does the inhibition [15] read?
The inhibition was “Active”.

And the inhibition [6]?
Its inhibition is “inactive”.

And the inhibition [16]?
Its inhibition is “Active”.

And the inhibition [11]?
The inhibition was “Dose-dependent effect”.

What about the IC50 [12] of the same compound?
Its IC50 is 0.0035 µM.

And the IC50 [1]?
Its IC50 is 0.6 µM.
